From ChEMBL document CHEMBL5260793, “Novel pyrazolo[3,4-d]pyrimidine with 4-(1H-benzimidazol-2-yl)-phenylamine as broad spectrum anticancer agents: Synthesis, cell based assay, topoisomerase inhibition, DNA intercalation and bovine serum albumin studies” (Eur J Med Chem, 2017)
Active and inactive are the calls of the source. The calls are words filed in the database; no cut-off is given here.

How the values were obtained:
[1] = tested on: Panel colon (Carcinoma cell lines); assay: Anticancer activity against human Panel colon (Carcinoma cell lines) assessed as total growth inhibition incubated for 48 hrs by Sulphorhodamine B assay; assay type: functional
Procedure, shortened: (§1)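 NCI-60 five-dose screen. Cells in RPMI 1640 with 5% FBS and 2 mM L-glutamine were plated at 5,000–40,000 cells/well and held 24 h before dosing. Compounds came from DMSO stocks and were given at five concentrations (10-fold or ½-log dilutions) for 48 h at 37 °C. Adherent cells were TCA-fixed and stained with SRB; A515 was read. GI50 was set from growth = 50% and TGI from Ti = Tz, using Tz/C/Ti.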

[2] = tested on: Panel renal (Carcinoma cell lines); assay: Anticancer activity against human Panel renal (Carcinoma cell lines) assessed as lethality incubated for 48 hrs by Sulphorhodamine B assay; assay type: functional
[3] = tested on: Panel CNS (Carcinoma cell lines); assay: Anticancer activity against human Panel CNS (Carcinoma cell lines) assessed as total growth inhibition incubated for 48 hrs by Sulphorhodamine B assay; assay type: functional; procedure, shortened: as §1
[4] = tested on: Panel ovarian (Carcinoma cell lines); assay: Anticancer activity against human Panel ovarian (Carcinoma cell lines) assessed as lethality incubated for 48 hrs by Sulphorhodamine B assay; assay type: functional
[5] = tested on: Calf thymus DNA; assay: Binding affinity to calf thymus DNA assessed as hypochromicity at pH 7.4 at 10 uM by UV-vis absorption spectroscopy; assay type: nucleic-acid assay; conditions: Bos taurus
Procedure, shortened: (§2)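 Absorption titration at 300 K in a 1 cm cell, background subtracted. Compound was fixed (10 μM per legend; 20 μM in methods) with ct-DNA added up to 15–20 μM in 10 mM phosphate buffer, pH 7.4 (A260/A280 1.82). A buffer-addition control was run. K was taken from the 1/(Af−Aobs) vs 1/[DNA] fit.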

[6] = tested on: Panel ovarian (Carcinoma cell lines); assay: Anticancer activity against human Panel ovarian (Carcinoma cell lines) assessed as cell growth inhibition incubated for 48 hrs by Sulphorhodamine B assay; assay type: functional; procedure, shortened: as §1
[7] = tested on: Panel breast (Carcinoma cell lines); assay: Anticancer activity against human Panel breast (Carcinoma cell lines) assessed as cell growth inhibition incubated for 48 hrs by Sulphorhodamine B assay; assay type: functional; procedure, shortened: as §1
[8] = tested on: Calf thymus DNA; assay: Binding affinity to calf thymus DNA assessed as maximum absorption wavelength shift at pH 7.4 at 10 uM by UV-vis absorption spectroscopy; assay type: nucleic-acid assay; conditions: Bos taurus; procedure, shortened: as §2
[9] = tested on: Panel CNS (Carcinoma cell lines); assay: Anticancer activity against human Panel CNS (Carcinoma cell lines) assessed as lethality incubated for 48 hrs by Sulphorhodamine B assay; assay type: functional
[10] = target: T1, DNA topoisomerase 1 (Homo sapiens) (UniProt P11387); assay: Inhibition of human DNA topoisomerase I mediated supercoiled pHOT1 plasmid DNA relaxation upto 100 uM incubated for 30 mins by ethidium bromide staining based agarose gel electrophoresis analysis
T1 sequence (whole entry): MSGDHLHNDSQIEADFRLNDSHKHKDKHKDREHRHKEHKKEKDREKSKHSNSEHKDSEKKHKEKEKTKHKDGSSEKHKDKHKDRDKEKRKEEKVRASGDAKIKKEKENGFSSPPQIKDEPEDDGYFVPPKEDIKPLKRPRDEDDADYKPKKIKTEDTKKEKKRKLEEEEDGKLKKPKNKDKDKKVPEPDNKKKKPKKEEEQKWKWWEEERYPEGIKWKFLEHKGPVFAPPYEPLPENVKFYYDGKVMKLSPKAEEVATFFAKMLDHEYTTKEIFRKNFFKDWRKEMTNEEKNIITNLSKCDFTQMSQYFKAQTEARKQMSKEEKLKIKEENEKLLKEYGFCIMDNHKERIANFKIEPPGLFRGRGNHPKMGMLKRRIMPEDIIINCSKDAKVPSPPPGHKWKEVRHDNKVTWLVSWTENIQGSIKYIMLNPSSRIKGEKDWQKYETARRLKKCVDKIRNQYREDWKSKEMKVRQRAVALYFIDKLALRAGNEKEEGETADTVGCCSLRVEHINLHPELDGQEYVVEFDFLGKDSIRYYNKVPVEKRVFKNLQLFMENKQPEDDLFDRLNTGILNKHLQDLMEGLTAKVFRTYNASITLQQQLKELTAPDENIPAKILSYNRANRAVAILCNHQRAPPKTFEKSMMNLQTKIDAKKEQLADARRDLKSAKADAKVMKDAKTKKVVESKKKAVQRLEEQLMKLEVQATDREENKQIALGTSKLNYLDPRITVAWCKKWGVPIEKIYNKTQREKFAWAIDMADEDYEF

[11] = Anticancer activity against human Non-small cell lung cancer cell line assessed as cell growth inhibition incubated for 48 hrs by Sulphorhodamine B assay; assay type: functional; procedure, shortened: as §1
[12] = tested on: Calf thymus DNA; assay: Binding affinity to calf thymus DNA assessed as decrease in maximum emission wavelength at pH 7.4 at 10 uM by fluorescence spectroscopy; assay type: nucleic-acid assay; conditions: Bos taurus
Procedure, shortened: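 Compound was held constant (10 μM per legend; 20 μM in methods) and titrated with ct-DNA (0–20 μM) in 10 mM phosphate buffer, pH 7.4. Emission spectra were excited at 300 nm, with a buffer-only control. Binding constant came from a Benesi–Hildebrand plot.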

[13] = tested on: Panel leukemia (Carcinoma cell lines); assay: Anticancer activity against human Panel leukemia (Carcinoma cell lines) assessed as total growth inhibition incubated for 48 hrs by Sulphorhodamine B assay; assay type: functional
[14] = tested on: Panel colon (Carcinoma cell lines); assay: Anticancer activity against human Panel colon (Carcinoma cell lines) assessed as lethality incubated for 48 hrs by Sulphorhodamine B assay; assay type: functional
[15] = tested on: Panel prostate (Carcinoma cell lines); assay: Anticancer activity against human Panel prostate (Carcinoma cell lines) assessed as total growth inhibition incubated for 48 hrs by Sulphorhodamine B assay; assay type: functional; procedure, shortened: as §1
[16] = tested on: Panel leukemia (Carcinoma cell lines); assay: Anticancer activity against human Panel leukemia (Carcinoma cell lines) assessed as cell growth inhibition incubated for 48 hrs by Sulphorhodamine B assay; assay type: functional; procedure, shortened: as §1
[17] = target: DNA topoisomerase 2-alpha (Homo sapiens) (UniProt P11388); assay: Inhibition of human DNA topoisomerase II-alpha mediated supercoiled pHOT1 plasmid DNA relaxation at 100 uM incubated for 30 mins by ethidium bromide staining based agarose gel electrophoresis analysis
Chain of DNA topoisomerase 2-alpha (Homo sapiens) (P11388 whole entry): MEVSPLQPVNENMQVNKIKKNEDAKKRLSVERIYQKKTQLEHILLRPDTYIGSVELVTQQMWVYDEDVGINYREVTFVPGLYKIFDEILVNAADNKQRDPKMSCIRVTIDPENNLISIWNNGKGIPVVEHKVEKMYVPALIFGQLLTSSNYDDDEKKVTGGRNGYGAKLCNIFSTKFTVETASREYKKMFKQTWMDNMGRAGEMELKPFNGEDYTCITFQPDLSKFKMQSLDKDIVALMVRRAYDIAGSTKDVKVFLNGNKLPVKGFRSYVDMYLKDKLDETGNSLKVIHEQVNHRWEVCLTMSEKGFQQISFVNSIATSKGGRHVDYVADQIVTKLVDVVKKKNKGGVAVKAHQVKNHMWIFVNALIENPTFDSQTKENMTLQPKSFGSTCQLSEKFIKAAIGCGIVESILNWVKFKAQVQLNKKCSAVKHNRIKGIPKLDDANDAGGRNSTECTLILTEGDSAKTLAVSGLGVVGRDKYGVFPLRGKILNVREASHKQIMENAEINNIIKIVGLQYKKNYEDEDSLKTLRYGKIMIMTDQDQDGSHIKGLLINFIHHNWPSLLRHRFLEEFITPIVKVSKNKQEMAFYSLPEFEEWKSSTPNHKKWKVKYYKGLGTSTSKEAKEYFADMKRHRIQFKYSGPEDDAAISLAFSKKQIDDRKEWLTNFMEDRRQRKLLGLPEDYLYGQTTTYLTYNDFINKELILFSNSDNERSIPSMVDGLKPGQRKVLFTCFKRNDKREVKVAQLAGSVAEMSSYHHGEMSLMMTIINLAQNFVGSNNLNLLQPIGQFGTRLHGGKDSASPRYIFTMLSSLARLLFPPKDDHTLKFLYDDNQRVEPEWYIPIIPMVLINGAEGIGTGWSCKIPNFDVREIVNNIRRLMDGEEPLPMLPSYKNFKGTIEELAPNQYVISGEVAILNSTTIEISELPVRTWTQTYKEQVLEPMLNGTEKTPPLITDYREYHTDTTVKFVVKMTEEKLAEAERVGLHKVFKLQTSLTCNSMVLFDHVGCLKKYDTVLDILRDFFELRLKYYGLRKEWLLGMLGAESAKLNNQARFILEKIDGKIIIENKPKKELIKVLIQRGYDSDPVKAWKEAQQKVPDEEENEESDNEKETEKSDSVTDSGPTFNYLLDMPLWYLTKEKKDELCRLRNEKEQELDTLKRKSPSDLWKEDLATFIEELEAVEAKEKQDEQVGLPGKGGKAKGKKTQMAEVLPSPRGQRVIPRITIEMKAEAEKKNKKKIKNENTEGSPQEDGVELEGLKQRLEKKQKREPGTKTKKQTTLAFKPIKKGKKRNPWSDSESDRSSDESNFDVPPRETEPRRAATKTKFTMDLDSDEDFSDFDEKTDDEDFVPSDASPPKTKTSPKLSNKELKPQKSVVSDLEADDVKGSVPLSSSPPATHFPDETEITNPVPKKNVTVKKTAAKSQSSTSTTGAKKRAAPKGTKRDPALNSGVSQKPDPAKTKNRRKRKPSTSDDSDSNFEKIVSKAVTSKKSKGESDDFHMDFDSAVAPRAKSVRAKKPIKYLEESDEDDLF
Procedure, shortened: (§3)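 Reaction buffer: 50 mM Tris-Cl pH 8.0, 120 mM KCl, 10 mM MgCl2, 0.5 mM ATP, 0.5 mM DTT. Each reaction held 500 ng supercoiled pHOT1 and 1 U human Topo IIα, with compound at 10–100 μM, for 30 min at 37 °C. Reactions were stopped with glycerol/EDTA/bromophenol blue, run on 1% agarose in TBE, and stained with ethidium bromide. Etoposide 25 μM was the positive control.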

[18] = tested on: Calf thymus DNA; assay: Displacement of Ethidium bromide from calf thymus DNA/EtBr complex assessed as decrease in fluorescent intensity by fluorescence based EtBr-displacement assay; assay type: nucleic-acid assay; conditions: Bos taurus
Procedure, shortened: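 ct-DNA (0–20 μM) was pre-mixed with ethidium bromide, diluted from a 1 mM stock. Compound was then added in 2 μM steps up to 50 μM, with mixing after each addition. Emission was recorded with excitation at 480 nm.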

[19] = target: DNA topoisomerase 2-alpha (Homo sapiens) (UniProt P11388); assay: Inhibition of human DNA topoisomerase II-alpha mediated supercoiled pHOT1 plasmid DNA relaxation at 75 uM incubated for 30 mins by ethidium bromide staining based agarose gel electrophoresis analysis; procedure, shortened: as §3
[20] = tested on: Panel melanoma (Carcinoma cell lines); assay: Anticancer activity against human Panel melanoma (Carcinoma cell lines) assessed as lethality incubated for 48 hrs by Sulphorhodamine B assay; assay type: functional
[21] = tested on: Panel colon (Carcinoma cell lines); assay: Anticancer activity against human Panel colon (Carcinoma cell lines) assessed as cell growth inhibition incubated for 48 hrs by Sulphorhodamine B assay; assay type: functional; procedure, shortened: as §1
[22] = tested on: Panel melanoma (Carcinoma cell lines); assay: Anticancer activity against human Panel melanoma (Carcinoma cell lines) assessed as total growth inhibition incubated for 48 hrs by Sulphorhodamine B assay; assay type: functional; procedure, shortened: as §1

Row | SMILES | TGI [1] | LC50 (50% lethal concentration) [2] | TGI [3] | LC50 (concentration killing 50% of cells) [4] | Activity [5] | GI50 [6] | GI50 [7] | Activity [8] | LC50 (concentration killing 50% of cells) [9] | inhibition [10] | GI50 [11] | Activity [12] | TGI [13] | LC50 (lethal concentration, 50% cell kill) [14] | TGI [15] | GI50 [16] | inhibition [17] | Activity [18] | inhibition [19] | LC50 (lethal concentration 50) [20] | further results
1 | Fc1ccc(Nc2nc(Nc3ccc(-c4nc5ccccc5[nH]4)cc3)c3cn[nH]c3n2)cc1 | 3.83 µM | 18.2 µM | 5.08 µM | 28.9 µM | Active | 2.49 µM | 1.99 µM | 257 nm | 20.4 µM | inactive | 2.11 µM | Active | 6.33 µM | 6.8 µM | 4.14 µM | 2.62 µM | Active | Active | Active | 6.92 µM | GI50 [21]: 1.78 µM; TGI [22]: 3.74 µM
2 | OCCN1CCN(c2nc(Nc3ccc(-c4nc5ccccc5[nH]4)cc3)c3cn[nH]c3n2)CC1 | 2.12 µM | 5.85 µM | 3.26 µM | 6.09 µM | Active | 1.84 µM | 1.8 µM | 259 nm | 5.72 µM | inactive | 1.57 µM | Active | 1.22 µM | 5.71 µM | 2.96 µM | 0.44 µM | Active | Active | Active | 5.83 µM | GI50 [21]: 0.72 µM; TGI [22]: 3.41 µM
